ChEMBL document CHEMBL4627348, “Synthesis of (1,3,4-thiadiazol-2-yl)-acrylamide derivatives as potential antitumor agents against acute leukemia cells” (Bioorg Med Chem Lett, 2020)
pIC50: −log10 of the molar value. The source made the active and inactive calls. The calls are words filed in the database; no cut-off is given here.

Tested on: RS4-11
Test: Induction of apoptosis in human RS4:11 cells assessed as increase in cleaved PARP protein expression at 2.5 to 40 uM after 48 hrs by Western blot analysis
Assay type: functional, cell-based
Details: not given
Outline: (§1)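 RS4;11 cells treated 48 h at concentrations from 2.5 to 40 μM, DMSO as negative control. Western blot for full-length PARP (116 kDa) and cleaved PARP (89 kDa), plus cleaved caspase-3 and cleaved caspase-9.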

Compound	Activity
COc1ccc(Cc2nnc(NC(=O)/C(C#N)=C/c3ccccc3OS(=O)(=O)c3ccc(OC)cc3)s2)cc1	Active
COc1ccc(S(=O)(=O)Oc2ccccc2/C=C(\C#N)C(=O)Nc2nnc(Cc3ccc(F)cc3)s2)cc1	Active
COc1ccc(S(=O)(=O)Oc2ccccc2/C=C(\C#N)C(=O)Nc2nnc(Cc3ccc(Cl)cc3)s2)cc1	Active

Tested on: RS4-11
Test: Induction of apoptosis in human RS4:11 cells assessed as necrotic cells at 40 uM after 48 hrs by Annexin-V and 7-AAD staining based flow cytometric analysis (reference value: 0.67%)
Assay type: functional
Details: not given

Compound	Activity [%]
COc1ccc(Cc2nnc(NC(=O)/C(C#N)=C/c3ccccc3OS(=O)(=O)c3ccc(OC)cc3)s2)cc1	2.58
COc1ccc(S(=O)(=O)Oc2ccccc2/C=C(\C#N)C(=O)Nc2nnc(Cc3ccc(F)cc3)s2)cc1	2.07
COc1ccc(S(=O)(=O)Oc2ccccc2/C=C(\C#N)C(=O)Nc2nnc(Cc3ccc(Cl)cc3)s2)cc1	2.68

Tested on: not listed separately
Test: Cytotoxicity against HEK293T cells assessed as growth inhibition at 20 uM after 48 hrs by CCK8 assay relative to control
Assay type: cell-based, HEK-293T
Details: human, HEK293T cells; read-out: GI
Outline: (§2)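 Single-dose screen at 20 μM in RS4;11 (human ALL), HL-60 (human promyelocytic leukemia) and HEK293T (normal-cell model). Cells exposed 48 h, viability read by CCK-8, growth inhibition ratio expressed relative to control.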

Compound	inhibition at 48 h, 20 µM [%]
Cc1ccc(S(=O)(=O)Oc2ccccc2/C=C(\C#N)C(=O)Nc2nnc(C)s2)cc1	35
COc1ccc(S(=O)(=O)Oc2ccccc2/C=C(\C#N)C(=O)Nc2nnc(Cc3ccccc3)s2)cc1	23
COc1ccc(Cc2nnc(NC(=O)/C(C#N)=C/c3ccccc3OS(=O)(=O)c3ccc(OC)cc3)s2)cc1	30
COc1ccc(S(=O)(=O)Nc2cccc(/C=C(\C#N)C(=O)Nc3nnc(-c4cccs4)s3)c2)cc1	21
COc1ccc(S(=O)(=O)Oc2ccccc2/C=C(\C#N)C(=O)Nc2nnc(Cc3ccc(F)cc3)s2)cc1	20
COc1ccc(S(=O)(=O)Oc2ccccc2/C=C(\C#N)C(=O)Nc2nnc(Cc3ccc(Cl)cc3)s2)cc1	26

Tested on: RS4-11
Test: Induction of apoptosis in human RS4:11 cells assessed as late apoptotic cells at 40 uM after 48 hrs by Annexin-V and 7-AAD staining based flow cytometric analysis (reference value: 2.71%)
Assay type: functional
Details: not given

Compound	Activity [%]
COc1ccc(Cc2nnc(NC(=O)/C(C#N)=C/c3ccccc3OS(=O)(=O)c3ccc(OC)cc3)s2)cc1	72.63
COc1ccc(S(=O)(=O)Oc2ccccc2/C=C(\C#N)C(=O)Nc2nnc(Cc3ccc(F)cc3)s2)cc1	61.84
COc1ccc(S(=O)(=O)Oc2ccccc2/C=C(\C#N)C(=O)Nc2nnc(Cc3ccc(Cl)cc3)s2)cc1	76.08

Tested on: RS4-11
Test: Antiproliferative activity against human RS4:11 cells assessed as growth inhibition after 48 hrs by CCK-8 assay
Assay type: functional, cell-based
Details: RS4-11, 48 h

Compound	pIC50
Cc1ccc(S(=O)(=O)Oc2ccccc2/C=C(\C#N)C(=O)Nc2nnc(C)s2)cc1	< 4.70
COc1ccc(S(=O)(=O)Oc2ccccc2/C=C(\C#N)C(=O)Nc2nnc(Cc3ccccc3)s2)cc1	5.97
COc1ccc(Cc2nnc(NC(=O)/C(C#N)=C/c3ccccc3OS(=O)(=O)c3ccc(OC)cc3)s2)cc1	6.08
COc1ccc(S(=O)(=O)Nc2cccc(/C=C(\C#N)C(=O)Nc3nnc(-c4cccs4)s3)c2)cc1	< 4.70
COc1ccc(S(=O)(=O)Oc2ccccc2/C=C(\C#N)C(=O)Nc2nnc(Cc3ccc(F)cc3)s2)cc1	5.92
COc1ccc(S(=O)(=O)Oc2ccccc2/C=C(\C#N)C(=O)Nc2nnc(Cc3ccc(Cl)cc3)s2)cc1	5.90

Tested on: RS4-11
Test: Induction of apoptosis in human RS4:11 cells assessed as increase in cleaved caspase-9 protein expression after 48 hrs by Western blot analysis
Assay type: functional, cell-based
Details: not given
Outline: as §1

Compound	Activity
COc1ccc(Cc2nnc(NC(=O)/C(C#N)=C/c3ccccc3OS(=O)(=O)c3ccc(OC)cc3)s2)cc1	Dose-dependent effect
COc1ccc(S(=O)(=O)Oc2ccccc2/C=C(\C#N)C(=O)Nc2nnc(Cc3ccc(F)cc3)s2)cc1	Dose-dependent effect
COc1ccc(S(=O)(=O)Oc2ccccc2/C=C(\C#N)C(=O)Nc2nnc(Cc3ccc(Cl)cc3)s2)cc1	Dose-dependent effect

Tested on: HL-60
Test: Antiproliferative activity against human HL60 cells assessed as growth inhibition at 20 uM after 48 hrs by CCK-8 assay relative to control
Assay type: functional
Details: HL-60, 48 h, read-out: GI
Outline: as §2

Compound	inhibition of growth at 20 µM [%]
Cc1ccc(S(=O)(=O)Oc2ccccc2/C=C(\C#N)C(=O)Nc2nnc(C)s2)cc1	78
COc1ccc(S(=O)(=O)Oc2ccccc2/C=C(\C#N)C(=O)Nc2nnc(Cc3ccccc3)s2)cc1	100
COc1ccc(Cc2nnc(NC(=O)/C(C#N)=C/c3ccccc3OS(=O)(=O)c3ccc(OC)cc3)s2)cc1	100
COc1ccc(S(=O)(=O)Nc2cccc(/C=C(\C#N)C(=O)Nc3nnc(-c4cccs4)s3)c2)cc1	77
COc1ccc(S(=O)(=O)Oc2ccccc2/C=C(\C#N)C(=O)Nc2nnc(Cc3ccc(F)cc3)s2)cc1	100
COc1ccc(S(=O)(=O)Oc2ccccc2/C=C(\C#N)C(=O)Nc2nnc(Cc3ccc(Cl)cc3)s2)cc1	99

Tested on: RS4-11
Test: Induction of apoptosis in human RS4:11 cells assessed as early apoptotic cells at 40 uM after 48 hrs by Annexin-V and 7-AAD staining based flow cytometric analysis (reference value: 2.56%)
Assay type: functional
Details: not given

Compound	Activity [%]
COc1ccc(Cc2nnc(NC(=O)/C(C#N)=C/c3ccccc3OS(=O)(=O)c3ccc(OC)cc3)s2)cc1	5.07
COc1ccc(S(=O)(=O)Oc2ccccc2/C=C(\C#N)C(=O)Nc2nnc(Cc3ccc(F)cc3)s2)cc1	5.88
COc1ccc(S(=O)(=O)Oc2ccccc2/C=C(\C#N)C(=O)Nc2nnc(Cc3ccc(Cl)cc3)s2)cc1	5

Tested on: RS4-11
Test: Induction of apoptosis in human RS4:11 cells assessed as viable cells at 40 uM after 48 hrs by Annexin-V and 7-AAD staining based flow cytometric analysis (reference value: 94.06%)
Assay type: functional
Details: RS4-11, 48 h, read-out: Activity

Compound	viability at 40 µM [%]
COc1ccc(Cc2nnc(NC(=O)/C(C#N)=C/c3ccccc3OS(=O)(=O)c3ccc(OC)cc3)s2)cc1	19.7
COc1ccc(S(=O)(=O)Oc2ccccc2/C=C(\C#N)C(=O)Nc2nnc(Cc3ccc(F)cc3)s2)cc1	30.2
COc1ccc(S(=O)(=O)Oc2ccccc2/C=C(\C#N)C(=O)Nc2nnc(Cc3ccc(Cl)cc3)s2)cc1	16.2

Tested on: HL-60
Test: Antiproliferative activity against human HL60 cells assessed as growth inhibition after 48 hrs by CCK-8 assay
Assay type: functional, cell-based
Details: HL-60, 48 h

Compound	pIC50
Cc1ccc(S(=O)(=O)Oc2ccccc2/C=C(\C#N)C(=O)Nc2nnc(C)s2)cc1	4.94
COc1ccc(S(=O)(=O)Oc2ccccc2/C=C(\C#N)C(=O)Nc2nnc(Cc3ccccc3)s2)cc1	5.50
COc1ccc(Cc2nnc(NC(=O)/C(C#N)=C/c3ccccc3OS(=O)(=O)c3ccc(OC)cc3)s2)cc1	5.51
COc1ccc(S(=O)(=O)Nc2cccc(/C=C(\C#N)C(=O)Nc3nnc(-c4cccs4)s3)c2)cc1	5.08
COc1ccc(S(=O)(=O)Oc2ccccc2/C=C(\C#N)C(=O)Nc2nnc(Cc3ccc(F)cc3)s2)cc1	5.39
COc1ccc(S(=O)(=O)Oc2ccccc2/C=C(\C#N)C(=O)Nc2nnc(Cc3ccc(Cl)cc3)s2)cc1	5.36

Tested on: RS4-11
Test: Induction of apoptosis in human RS4:11 cells assessed as PARP degradation at 2.5 to 40 uM after 48 hrs by Western blot analysis
Assay type: functional, cell-based
Details: not given
Outline: as §1

Compound	Activity
COc1ccc(Cc2nnc(NC(=O)/C(C#N)=C/c3ccccc3OS(=O)(=O)c3ccc(OC)cc3)s2)cc1	Active
COc1ccc(S(=O)(=O)Oc2ccccc2/C=C(\C#N)C(=O)Nc2nnc(Cc3ccc(F)cc3)s2)cc1	Active
COc1ccc(S(=O)(=O)Oc2ccccc2/C=C(\C#N)C(=O)Nc2nnc(Cc3ccc(Cl)cc3)s2)cc1	Active

Tested on: RS4-11
Test: Induction of mitochondrial membrane potential loss in human RS4:11 cells at 40 uM after 48 hrs by MitoSense Red staining based fluorescence assay
Assay type: functional, cell-based
Details: not given
Outline: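 RS4;11 cells exposed 48 h at 5–40 μM, DMSO as negative control. Stained with MitoSense Red and analysed by flow cytometry. Loss of mitochondrial membrane potential is read as a drop in Red2 fluorescence.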

Compound	Activity
COc1ccc(Cc2nnc(NC(=O)/C(C#N)=C/c3ccccc3OS(=O)(=O)c3ccc(OC)cc3)s2)cc1	Active
COc1ccc(S(=O)(=O)Oc2ccccc2/C=C(\C#N)C(=O)Nc2nnc(Cc3ccc(F)cc3)s2)cc1	Active
COc1ccc(S(=O)(=O)Oc2ccccc2/C=C(\C#N)C(=O)Nc2nnc(Cc3ccc(Cl)cc3)s2)cc1	Active

Tested on: RS4-11
Test: Induction of apoptosis in human RS4:11 cells assessed as increase in cleaved caspase-3 protein expression after 48 hrs by Western blot analysis
Assay type: functional, cell-based
Details: not given
Outline: as §1

Compound	Activity
COc1ccc(Cc2nnc(NC(=O)/C(C#N)=C/c3ccccc3OS(=O)(=O)c3ccc(OC)cc3)s2)cc1	Dose-dependent effect
COc1ccc(S(=O)(=O)Oc2ccccc2/C=C(\C#N)C(=O)Nc2nnc(Cc3ccc(F)cc3)s2)cc1	Dose-dependent effect
COc1ccc(S(=O)(=O)Oc2ccccc2/C=C(\C#N)C(=O)Nc2nnc(Cc3ccc(Cl)cc3)s2)cc1	Dose-dependent effect

Tested on: RS4-11
Test: Antiproliferative activity against human RS4:11 cells assessed as growth inhibition at 20 uM after 48 hrs by CCK-8 assay relative to control
Assay type: functional
Details: RS4-11, 48 h, read-out: GI
Outline: as §2

Compound	inhibition of growth at 20 µM [%]
Cc1ccc(S(=O)(=O)Oc2ccccc2/C=C(\C#N)C(=O)Nc2nnc(C)s2)cc1	33
COc1ccc(S(=O)(=O)Oc2ccccc2/C=C(\C#N)C(=O)Nc2nnc(Cc3ccccc3)s2)cc1	78
COc1ccc(Cc2nnc(NC(=O)/C(C#N)=C/c3ccccc3OS(=O)(=O)c3ccc(OC)cc3)s2)cc1	78
COc1ccc(S(=O)(=O)Nc2cccc(/C=C(\C#N)C(=O)Nc3nnc(-c4cccs4)s3)c2)cc1	40
COc1ccc(S(=O)(=O)Oc2ccccc2/C=C(\C#N)C(=O)Nc2nnc(Cc3ccc(F)cc3)s2)cc1	76
COc1ccc(S(=O)(=O)Oc2ccccc2/C=C(\C#N)C(=O)Nc2nnc(Cc3ccc(Cl)cc3)s2)cc1	77

Tested on: HEK-293T
Test: Cytotoxicity against human HEK293T cells assessed as growth inhibition after 48 hrs by CCK8 assay
Assay type: cell-based
Details: not given

Compound	pIC50
Cc1ccc(S(=O)(=O)Oc2ccccc2/C=C(\C#N)C(=O)Nc2nnc(C)s2)cc1	< 4.70
COc1ccc(S(=O)(=O)Oc2ccccc2/C=C(\C#N)C(=O)Nc2nnc(Cc3ccccc3)s2)cc1	< 4.30
COc1ccc(Cc2nnc(NC(=O)/C(C#N)=C/c3ccccc3OS(=O)(=O)c3ccc(OC)cc3)s2)cc1	< 4.30
COc1ccc(S(=O)(=O)Nc2cccc(/C=C(\C#N)C(=O)Nc3nnc(-c4cccs4)s3)c2)cc1	< 4.70
COc1ccc(S(=O)(=O)Oc2ccccc2/C=C(\C#N)C(=O)Nc2nnc(Cc3ccc(F)cc3)s2)cc1	< 4.30
COc1ccc(S(=O)(=O)Oc2ccccc2/C=C(\C#N)C(=O)Nc2nnc(Cc3ccc(Cl)cc3)s2)cc1	< 4.30

Tested on: RS4-11
Test: Induction of apoptosis in human RS4:11 cells assessed as increase in cleaved PARP protein expression after 48 hrs by Western blot analysis
Assay type: functional, cell-based
Details: not given
Outline: as §1

Compound	Activity
COc1ccc(Cc2nnc(NC(=O)/C(C#N)=C/c3ccccc3OS(=O)(=O)c3ccc(OC)cc3)s2)cc1	Dose-dependent effect
COc1ccc(S(=O)(=O)Oc2ccccc2/C=C(\C#N)C(=O)Nc2nnc(Cc3ccc(F)cc3)s2)cc1	Dose-dependent effect
COc1ccc(S(=O)(=O)Oc2ccccc2/C=C(\C#N)C(=O)Nc2nnc(Cc3ccc(Cl)cc3)s2)cc1	Dose-dependent effect
